Reference: PubChem BioAssay AID652075 (The Scripps Research Institute Molecular Screening Center, 2013)
The source made the active and inactive calls.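 The calls were made as follows: active = hERG binding inhibition of 50% or more, or stimulation of 50% or more, shown as inhibition of -50% or lower; inactive = the rest.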

Biological target: Voltage-gated inwardly rectifying potassium channel KCNH2 (Homo sapiens) (UniProt Q12809)
Experiment: KCNH2 channel binding inhibition – biochemical, radiometric, counter-screen for OPRK1 antagonist project, late-stage follow-up (AID 652075)
Settings: hERG radioligand binding displacement, CEREP; at 10 µM; hits give high values
In short: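 Material – hERG radioligand binding · Control set – nonspecific binding with excess unlabelled ligand · Doses – 10 µM single dose · Read-out – percent inhibition of specific binding versus control, negatives denoting stimulation · Technique – radiometric measurement of bound radioligand · Probe or stimulus – radioligand, unlabelled ligand excess for nonspecific · Replication – duplicate measurements per compound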

Chain of Voltage-gated inwardly rectifying potassium channel KCNH2 (Homo sapiens) (Q12809 whole entry, looked up): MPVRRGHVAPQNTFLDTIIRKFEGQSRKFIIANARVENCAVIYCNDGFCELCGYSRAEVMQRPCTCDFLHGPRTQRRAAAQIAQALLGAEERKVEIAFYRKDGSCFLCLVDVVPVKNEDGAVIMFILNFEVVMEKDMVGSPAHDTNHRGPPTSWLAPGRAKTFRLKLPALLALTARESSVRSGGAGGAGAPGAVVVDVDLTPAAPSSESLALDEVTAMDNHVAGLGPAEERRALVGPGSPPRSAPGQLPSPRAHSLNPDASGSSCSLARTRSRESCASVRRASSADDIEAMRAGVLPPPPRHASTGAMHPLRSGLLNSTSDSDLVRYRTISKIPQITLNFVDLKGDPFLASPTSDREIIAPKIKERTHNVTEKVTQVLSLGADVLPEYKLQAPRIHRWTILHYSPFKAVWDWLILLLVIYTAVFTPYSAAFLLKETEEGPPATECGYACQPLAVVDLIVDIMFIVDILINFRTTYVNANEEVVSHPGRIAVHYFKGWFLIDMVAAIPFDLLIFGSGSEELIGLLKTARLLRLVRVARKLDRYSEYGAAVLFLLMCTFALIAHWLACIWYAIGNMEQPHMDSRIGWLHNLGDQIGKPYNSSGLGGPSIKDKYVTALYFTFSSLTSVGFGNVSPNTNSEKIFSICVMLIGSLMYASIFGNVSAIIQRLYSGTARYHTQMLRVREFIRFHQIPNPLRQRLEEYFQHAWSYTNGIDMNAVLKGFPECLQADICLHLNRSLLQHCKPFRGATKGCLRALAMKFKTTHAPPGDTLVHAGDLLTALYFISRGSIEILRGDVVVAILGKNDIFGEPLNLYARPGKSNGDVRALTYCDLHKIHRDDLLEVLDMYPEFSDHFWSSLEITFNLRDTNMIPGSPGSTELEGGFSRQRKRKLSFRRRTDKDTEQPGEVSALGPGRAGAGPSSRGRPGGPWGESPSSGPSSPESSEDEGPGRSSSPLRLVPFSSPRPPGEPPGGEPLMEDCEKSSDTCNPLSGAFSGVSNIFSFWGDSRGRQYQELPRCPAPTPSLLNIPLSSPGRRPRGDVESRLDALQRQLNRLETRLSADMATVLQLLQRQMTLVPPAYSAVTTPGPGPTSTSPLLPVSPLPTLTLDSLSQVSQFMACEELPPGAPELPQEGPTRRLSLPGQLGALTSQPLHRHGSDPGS

## COC(=O)c1cc(Br)cnc1N1CCC(NC2CCCCC2)C(O)C1 (stereo unspecified)
  inhibition: 39.3% (inactive)
